VIM-2 inh – inhibitors of Pseudomonas aeruginosa VIM-2 metallo-beta-lactamase; purified VIM-2, nitrocefin hydrolysis, epi-absorbance fluorescence; inhibition, % at 5.6 µM; hit rate 0.89% among 290,000;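 active means inhibition above the mean of all tested compounds plus 3 SD, cutoff set per screening run, cut at about 7.5% in these data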;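 further: red hydrolysis product quenches plate fluorescence so inhibitors raise well fluorescence; 0% = enzyme with DMSO and 100% = DMSO without enzyme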
core dimer inh – HCV core protein dimerization inhibition. TR-FRET GST/Flag-core106 dimerization, 1536-well. hit rate 0.33% among 300,000. inhibition, % at 5 µM;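 active means inhibition above the mean of all tested compounds plus 3 SD, set per screening campaign, cut at about 45% in these data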
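Material: Tagged HCV core106 pair (GST and Flag) | Amount: GST-core106 13.5 nM, Flag-core106 17 nM | Medium: KF-containing HEPES buffer, pH 7.45, DTT, CHAPS, BSA | Reagent: Eu donor and XL665 acceptor anti-tag antibodies | Schedule: 4 h at 22.5 °C | Technique: Time-resolved FRET, ex 340 nm, em 617 and 671 nm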
NadD block – NadD (S. aureus) enzyme inhibition. hit rate 0.78% among 360,000. purified NadD enzyme, colorimetric absorbance read-out. inhibition, % at 20 µM. AID 602399; in the data active means inhibition above about 26%
IMP-1 inhibitor – inhibitors of Pseudomonas aeruginosa IMP-1 metallo-beta-lactamase; inhibition, % at 5.6 µM; hit rate 0.45% among 290,000; purified IMP-1, nitrocefin hydrolysis, epi-absorbance fluorescence;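 active means inhibition above the mean plus 3 SD of all compounds in the same screening run, cut at about 4.5% in these data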;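 further: 0% = IMP-1 with DMSO and 100% = DMSO wells lacking enzyme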
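System: Purified recombinant IMP-1 metallo-beta-lactamase enzyme | Measured by: Fluorescence quenching readout, ex 480/em 530 nm | Replication: Singlicate | Incubation: 15 min preincubation plus 25 min reaction at 25 °C | Evaluation: Percent inhibition from optical density relative to buffer-blank wells | Benchmarks: DMSO with and without IMP-1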
* = called active by the depositor; / = not tested or not shown. This is a sample that favours compounds with a hit; in the whole collection about 1.9% have one here.

SMILES	VIM-2 inh	core dimer inh	NadD block	IMP-1 inhibitor
Cc1c(C)c2ccc(O[C@@H]3O[C@H](CO)[C@H](O)[C@H](O)[C@H]3O)c(C)c2oc1=O	4.3	/	-3.8	-4.9
CCOc1cc(C(=O)N(CC)CC(=O)Nc2c(F)cccc2F)ccc1OCC(=O)N1CCCCC1	/	-10.4	6.7	/
N#Cc1ccc(Oc2ncccn2)cc1	/	-0.7	-4.4	/
C=CCNC(=S)NNC(=O)Cn1c(-c2ccccc2)cc(=O)n2ncnc12	-3.4	-3.2	0.7	-3.5
CNc1nc(OC)nc(N(C#N)CN2C(=O)c3ccccc3S2(=O)=O)n1	6.5	0.0	5.3	9.4*
COc1ccccc1NC1=C(NC(C)=O)C(=O)c2ccccc2C1=O	-1.9	/	-0.3	-3.7
CC(=O)NC(C(=O)N1CCC(c2nc3ccccc3s2)CC1)C(C)C (stereo not drawn)	-0.1	2.6	1.0	-0.9
COc1ccc(-c2nn3c(-c4ccncc4)nnc3s2)cc1OC	10.3*	/	/	-2.8
CNC(=O)/C(C#N)=C/c1ccc(-c2ccccc2[N+](=O)[O-])o1	4.6	-2.5	-10.4	-1.4
c1ccc(-c2nnc3sc(-c4ccncc4)nn23)cc1	9.0*	1.3	-2.6	-2.8
COC(=O)c1sc(NC(=O)CSc2n[nH]c(N)n2)c(C(=O)OC)c1C	10.4*	8.1	1.5	-3.4
Cc1cccn2c(=O)c3cc(C(=O)NCC4CCCO4)c(=N)n(C4CCCCC4)c3nc12 (stereo not drawn)	8.0*	7.8	-1.1	-0.6
O=C(CSc1nccc(=O)[nH]1)NC1CCCCCC1	/	/	-2.2	/
COc1c(/C=N/Nc2nc(N3CCCCC3)nc(N3CCCCC3)n2)cccc1[N+](=O)[O-]	-2.8	16.1	11.8	-2.4
CC1(C)S[C@@H]2[C@H](NC(=O)COc3ccccc3)C(=O)N2C1C(=O)OCc1cc2ccccc2n1S(=O)(=O)c1ccccc1 (stereo partly drawn)	0.5	65.6*	/	0.4
O=C(CSc1nnc(C2CC2)n1Cc1ccccc1)N1CCN(S(=O)(=O)c2ccccc2)CC1	-1.4	5.7	-3.8	-1.1
Nc1cccc2c1C(=O)N(C(=O)/C=C/c1cccc(Br)c1)C2=O	0.5	/	4.0	4.8*
O=C(N=Nc1c(O)[nH]c2ccc(Cl)cc12)c1cc(-c2cccs2)nc2ccccc12	-2.0	37.5	33.5*	-2.2
CCOc1cc(-c2n[nH]c(=S)n2Cc2ccccc2)ccc1OC(F)F	/	/	-0.6	/
C#CCOCCOCCOCCNc1nc(N2CCN(C(=O)CCCCCCCCCCNC(=O)[C@H]([C@@H](C)CC)n3cc(CCCCCN)nn3)CC2)nc(N2CCN(C(=O)CCCCCCCCCCNC(=O)[C@H]([C@@H](C)CC)n3cc(CCCCN=C(N)N)nn3)CC2)n1	/	7.0	48.1*	/
C[C@]12c3[nH]c4ccc(Cl)cc4c3CCN1C(=O)[C@@H](CC(=O)NCCC1=CCCCC1)C[C@@H]2C(=O)N1CCOCC1	/	/	-2.9	/
COc1ccc(OCC(O)CNC(=O)c2sccc2Cl)cc1 (stereo not drawn)	-2.9	-2.8	-9.7	37.8*
C/C(=N\NC(=O)c1nnn(-c2nonc2N)c1CN(C)c1ccccc1)c1ccccc1O	-3.0	12.3	36.1*	-1.7
O=C(Cc1cccc2ccccc12)N/N=C/c1ccc(OC(=O)/C=C/c2ccco2)cc1	-2.2	64.8*	21.9	0.4
CCc1cc(=O)oc2c3c(cc(OCC(=O)NCc4cccnc4)c12)OC(C)(C)CC3	3.5	4.3	2.9	-6.2
SMILES	VIM-2 inh	core dimer inh	NadD block	IMP-1 inhibitor
CCCCc1ccc(C2C(C#N)=C(N)SC(N)=C2C#N)s1	-0.3	59.3*	/	2.9
NC(CSS(=O)(=O)O)=NCCC12CC3CC(CC(O)(C3)C1)C2	0.3	-8.7	-3.8	5.4*
COc1ccc(S(=O)(=O)NCC2CCCO2)c(Cl)c1Cl (stereo not drawn)	-1.1	4.1	-4.0	9.2*
COc1cc(Nc2cc(C)nc3ncnn23)cc(OC)c1OC	3.5	-1.5	3.4	-2.6
COc1ccc(OCc2nc(N)nc(Nc3ccccc3OC)n2)cc1	-0.6	-0.9	-3.4	5.4*
CCCCCCCCCC(=O)O	/	/	4.3	/
CCn1cc(CN2CCC(C(=O)Nc3cccc(-c4cccc(OC)c4)c3)CC2)c(C)n1	-1.8	-11.5	-4.3	-0.8
O=C(Nc1ccc(Cl)cc1)c1cc(-c2cccs2)on1	-1.1	9.0	0.2	14.8*
COc1cccc(OC)c1-c1nn2c(-c3cc(-c4ccccc4)n[nH]3)nnc2s1	-0.5	54.2*	52.5*	-3.4
Cc1cccc(C(C(N)=O)c2ncc(C(F)(F)F)cc2Cl)c1 (stereo not drawn)	-1.1	0.4	-6.0	-2.1
CC(=O)c1cn(-c2ccc(Cl)cc2)c(=O)[nH]c1=O	-2.2	-38.5	-5.7	-1.9
Cc1ccc(-c2cc(C(F)(F)F)n3nc(C(=O)N4CCN5CCCC5C4)cc3n2)cc1 (stereo not drawn)	10.2*	7.6	-2.3	-0.4
Cc1cc(N2Cc3ccccc3C2)ccc1C=O	-1.9	47.8*	12.4	-2.8
COc1ccccc1NC(=O)Cn1nnc(C(=O)NCc2ccc3c(c2)OCO3)c1N	-2.2	9.9	-7.9	-1.5
O=C1C2C(C(=O)N1/N=C/c1cc(Br)cc([N+](=O)[O-])c1O)C1C=CC2C12CC2 (stereo not drawn)	-4.3	-3.1	10.4	7.0*
CNC(=O)c1cn(-c2ccccc2)c(=O)c2ccccc12	-1.8	2.2	-4.4	6.1*
CCOC(=O)C1=C(C)Nc2sc(C(=O)c3ccc(C)cc3)c(N)c2C1c1ccc(C(=O)OC)cc1 (stereo not drawn)	7.8*	4.6	23.8	-3.3
COc1ccc(/C=C/c2nc(S(=O)(=O)c3ccccc3)c(NCCCN(C)C)o2)cc1OC	8.8*	-9.2	-4.6	-3.9
Cc1ccccc1NC(=O)CCS(=O)(=O)c1ccc(Br)cc1	-0.7	-8.8	-3.1	1.8
N=c1c(C(=O)NCC2CCCO2)cc2c(=O)n3ccccc3nc2n1Cc1ccc(F)cc1 (stereo not drawn)	9.7*	8.2	3.7	-0.2
COc1ccc(C(=O)Nc2nnc(Cc3ccccc3)s2)c(OC)c1	0.5	67.7*	-13.5	-3.1
CCCCNC(=O)c1oc2ccc(S(=O)(=O)N3CCCC3)cc2c1C	-2.5	-0.9	-2.0	5.9*
O=C1c2cccc(OCc3ccc(F)cc3)c2CCN1Cc1ccccc1	-2.1	7.8	2.9	6.1*
Cn1c(=O)c2sccc2n2c(CCCC(=O)NCc3ccc(F)cc3)nnc12	0.6	1.2	0.5	-0.1
Cc1c(N2C(=O)c3ccccc3C2=O)c(=O)n(-c2ccccc2)n1C	-2.3	2.4	-2.1	-2.1
O=C(Nc1ccc(Br)cc1)c1cc(-c2cccs2)on1	-1.1	-8.3	3.9	11.1*
COc1cc(C(=O)N2CCCCC2c2cc(C(=O)NC(C)C)no2)cc(OC)c1C (stereo not drawn)	/	/	0.8	/
COc1ccc(Cl)cc1NC(=O)CSc1nc(Nc2ccccc2)nc(N2CCOCC2)n1	-1.5	5.7	23.2	0.1
CCOC(=O)c1c(C)n(C)c2ccc(OCC(O)CNCCc3ccccc3)cc12 (stereo not drawn)	9.7*	-4.8	-5.2	1.9
COc1ccc(Nc2c3c(nc4ccc(C)cc24)CCC3)cc1	9.1*	21.8	11.9	-3.1

High-throughput results as filed in PubChem BioAssay.
